Measured values published in ChEMBL document CHEMBL1649566, “In vitro activity of antifolate and polymorphism in dihydrofolate reductase of Plasmodium falciparum isolates from the Kenyan coast: emergence of parasites with Ile-164-Leu mutation” (Antimicrob Agents Chemother, 2009).

How the values were obtained:
Type in all cases: functional, organism-based
Plasmodium falciparum [1] = experiment: Antimalarial activity against Plasmodium falciparum Kenyan isolates expressing DHFR Ser108Asn and Cys59Arg or Ser108Asn and Asn51Ile double mutant by [3H]hypoxanthine incorporation assay
Method in brief: (§1)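 Kenyan isolates (Kilifi, 2006–2008) adapted to long-term in vitro culture; dhfr codons 108, 51, 59, 164 genotyped by PCR-RFLP. Cultured in RPMI 1640 with 10% human serum, 25 mM bicarbonate, 2 mM glutamine, 25 mM HEPES, 5 nM para-aminobenzoic acid, 23 nM folic acid, in washed human erythrocytes. Graded drug concentrations; [3H]hypoxanthine incorporation; IC50 by nonlinear regression of dose-response.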

Plasmodium falciparum [2] = experiment: Antimalarial activity against pyrimethamine-sensitive Plasmodium falciparum 3D7 expressing wild type DHFR by [3H]hypoxanthine incorporation assay
Plasmodium falciparum [3] = experiment: Antimalarial activity against pyrimethamine-resistant Plasmodium falciparum V1S expressing DHFR quadruple mutant with point mutations at codons 108, 51, 59 and 164 gene by [3H]hypoxanthine incorporation assay
Plasmodium falciparum [4] = experiment: Antimalarial activity against Plasmodium falciparum Kenyan isolates expressing DHFR Ser108Asn, Asn51Ile and Cys59Arg triple mutant by [3H]hypoxanthine incorporation assay; method in brief: as §1
Plasmodium falciparum [5] = experiment: Antimalarial activity against Plasmodium falciparum isolate Kil-164 expressing DHFR Ser108Asn, Asn51Ile, Cys59Arg and Ile164Leu quadruple mutant by [3H]hypoxanthine incorporation assay; method in brief: as §1
Plasmodium falciparum [6] = experiment: Antimalarial activity against Plasmodium falciparum Kenyan isolates by [3H]hypoxanthine incorporation assay

SMILES	IC50 (Plasmodium falciparum [1])	IC50 (Plasmodium falciparum [2])	IC50 (Plasmodium falciparum [3])	IC50 (Plasmodium falciparum [4])	IC50 (Plasmodium falciparum [5])	IC50 (Plasmodium falciparum [6])
CC1(C)N=C(N)N=C(N)N1OCCCOc1cc(Cl)c(Cl)cc1Cl	0.069 nM	0.015 nM	0.063 nM	0.1 nM	0.012 nM	0.072 nM
CC1(C)N=C(N)N=C(N)N1c1ccc(Cl)c(Cl)c1 [CHLORCYCLOGUANIL]	38.1 nM	0.011 nM	92.3 nM	40 nM	87.7 nM	37.8 nM
CN(Cc1cnc2nc(N)nc(N)c2n1)c1ccc(C(=O)N[C@@H](CCC(=O)O)C(=O)O)cc1 [METHOTREXATE]	84.9 nM	49.9 nM	40 nM	83.6 nM	56.6 nM	83.6 nM
CCc1nc(N)nc(N)c1-c1ccc(Cl)cc1 [PYRIMETHAMINE]	–	3.9 nM	6930 nM	–	–	733 nM
COc1cc(Cc2cnc(N)nc2N)cc(OC)c1OC [TRIMETHOPRIM]	9310 nM	407 nM	102000 nM	33700 nM	155000 nM	29700 nM
COc1cc(NCc2ccc3nc(N)nc(N)c3c2C)cc(OC)c1OC [TRIMETREXATE]	40.9 nM	1.9 nM	24.8 nM	20.9 nM	44.7 nM	30 nM
